The test system of data set [1] is Mus musculus. The data set is described as follows: Biodistribution was measured in mice skin 30 minutes after intravenous injection of [125I]-labeled styrylbenzene. To be noted: in vivo, 0.5 h. Format: ADME, organism-based, Zone of skin. The essentials:
(§1)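 ICR mice (2-3 months old, 20-30 g) under ether anesthesia received 5-10 µCi ¹²⁵I tracer in 0.15 mL saline by tail-vein injection. Animals were killed by cardiac excision at set times post-injection. Organs were removed, weighed and γ-counted. Values are % dose per organ against diluted injectate aliquots, taking blood and muscle as 7% and 40% of body weight. Mean of 3-4 mice ± SD.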

Data set [2] deals with Mus musculus. Description: Biodistribution was measured in mice brain 60 minutes after intravenous injection of [125I]-labeled styrylbenzene. In kind it is ADME, organism-based. The following applies: in vivo, 1 h. The essentials: as §1
For data set [3], the system named is Mus musculus. The data set is described as follows: Biodistribution was measured in mice skin 60 minutes after intravenous injection of [125I]-labeled styrylbenzene. Format: ADME, organism-based, Zone of skin. The following applies: in vivo, 1 h. The method in brief:
as §1

Data set [4] concerns Mus musculus. Description: Biodistribution was measured in mice lung 30 minutes after intravenous injection of [125I]-labeled styrylbenzene. Format: ADME, organism-based. The following applies: in vivo, 0.5 h. The method in brief: as §1
In data set [5] the test system is Mus musculus. Description: Biodistribution was measured in mice lung 60 minutes after intravenous injection of [125I]-labeled styrylbenzene. In kind it is ADME, organism-based. The following applies: in vivo, 1 h. The method in brief: as §1
Data set [6] relates to Mus musculus. Description: Biodistribution was measured in mice heart 5 minutes after intravenous injection of [125I]-labeled styrylbenzene. Format: ADME, organism-based. The following applies: in vivo. The essentials: as §1
In data set [7] the test system is Mus musculus. The data set is described as follows: Biodistribution was measured in mice liver 60 minutes after intravenous injection of [125I]-labeled styrylbenzene. In kind it is ADME, organism-based. To be noted: in vivo, 1 h. The essentials: as §1
The subject of data set [8] is Mus musculus. The data set is described as follows: Biodistribution was measured in mice blood 30 minutes after intravenous injection of [125I]-labeled styrylbenzene. In kind it is ADME, organism-based. To be noted: in vivo, 0.5 h. The essentials:
as §1

Data set [9] relates to Mus musculus. Description: Biodistribution was measured in mice heart 60 minutes after intravenous injection of [125I]-labeled styrylbenzene. In kind it is ADME, organism-based. To be noted: in vivo, 1 h. The method in brief: as §1
In data set [10] the test system is Mus musculus. The data set is described as follows: Biodistribution was measured in mice liver 5 minutes after intravenous injection of [125I]-labeled styrylbenzene. In kind it is ADME, organism-based. The following applies: in vivo. The method in brief: as §1
The test system of data set [11] is Mus musculus. The data set is described as follows: Biodistribution was measured in mice muscle 30 minutes after intravenous injection of [125I]-labeled styrylbenzene. In kind it is ADME, organism-based, Muscle tissue. The following applies: in vivo, 0.5 h. The essentials:
as §1

Data set [12] relates to Mus musculus. The data set is described as follows: Biodistribution was measured in mice muscle 60 minutes after intravenous injection of [125I]-labeled styrylbenzene. To be noted: in vivo, 1 h. In kind it is ADME, organism-based, Muscle tissue. The method in brief: as §1
In data set [13] the test system is Mus musculus. Description: Biodistribution was measured in mice spleen 5 minutes after intravenous injection of [125I]-labeled styrylbenzene. In kind it is ADME, organism-based. To be noted: in vivo. The essentials: (§2)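 ICR mice (2-3 months old, 20-30 g) under ether anesthesia; 0.15 mL saline containing 5-10 µCi ¹²⁵I tracer injected into tail vein. Sacrifice by cardiac excision at set times; organs removed, weighed, γ-counted. Expressed as % dose per organ versus diluted aliquots of injectate. Mean of three or four mice ± SD.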

Data set [14] deals with Mus musculus. The data set is described as follows: Biodistribution was measured in mice brain 5 minutes after intravenous injection of [125I]-labeled styrylbenzene. Format: ADME, organism-based. To be noted: in vivo. The essentials:
as §1

Data set [15] has as its system Mus musculus. Description: Biodistribution was measured in mice heart 30 minutes after intravenous injection of [125I]-labeled styrylbenzene. In kind it is ADME, organism-based. To be noted: in vivo, 0.5 h. The method in brief: as §1
The test system of data set [16] is Mus musculus. Description: Biodistribution was measured in mice muscle 5 minutes after intravenous injection of [125I]-labeled styrylbenzene. In kind it is ADME, organism-based, Muscle tissue. To be noted: in vivo. The method in brief: as §1
In data set [17] the test system is Mus musculus. Description: Biodistribution was measured in mice lung 5 minutes after intravenous injection of [125I]-labeled styrylbenzene. Format: ADME, organism-based. The following applies: in vivo. The method in brief: as §1
Data set [18] deals with T1, Amyloid-beta precursor protein (Homo sapiens, UniProt P05067). Description: Inhibition constant for aggregates of amyloid beta compared to [125I]IMSB. The essentials:
(§3)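 Aβ(1-40) or Aβ(1-42) aggregated at 0.5 or 0.25 mg/mL respectively in pH 7.4 buffer (10 mM sodium phosphate, 1 mM EDTA), 37 °C, 36-42 h with shaking. Competition against ¹²⁵I radioligand with fibrils 10-50 nM (final), 10% EtOH, 1 mL. Incubation 3 h room temperature. Bound ligand collected by GF/B filtration, γ-counted. Ki by nonlinear regression. Mean ± SEM, three experiments in duplicate.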

For data set [19], the system named is Mus musculus. Description: Biodistribution was measured in mice kidney 5 minutes after intravenous injection of [125I]-labeled styrylbenzene. The following applies: in vivo. In kind it is ADME, organism-based. The method in brief:
as §1

The target in data set [20] is T1, Amyloid-beta precursor protein. Description: Inhibition constant for amyloid beta compared to [125I]TZDM. The method in brief: as §3
The test system of data set [21] is Mus musculus. The data set is described as follows: Biodistribution was measured in mice blood 5 minutes after intravenous injection of [125I]-labeled styrylbenzene. The following applies: in vivo. In kind it is ADME, organism-based. The essentials: as §1
Data set [22] relates to Mus musculus. The data set is described as follows: Biodistribution was measured in mice kidney 30 minutes after intravenous injection of [125I]-labeled styrylbenzene. Format: ADME, organism-based. The following applies: in vivo, 0.5 h. The essentials:
as §1

Data set [23] relates to Mus musculus. The data set is described as follows: Biodistribution was measured in mice liver 30 minutes after intravenous injection of [125I]-labeled styrylbenzene. Format: ADME, organism-based. To be noted: in vivo, 0.5 h. The essentials: as §1
Data set [24] has as its system Mus musculus. The data set is described as follows: Biodistribution was measured in mice spleen 30 minutes after intravenous injection of [125I]-labeled styrylbenzene. The following applies: in vivo, 0.5 h. In kind it is ADME, organism-based. The essentials:
as §2

Data set [25] relates to Mus musculus. The data set is described as follows: Biodistribution was measured in mice blood 60 minutes after intravenous injection of [125I]-labeled styrylbenzene. Format: ADME, organism-based. To be noted: in vivo, 1 h. The essentials:
as §1

The test system of data set [26] is Mus musculus. The data set is described as follows: Biodistribution was measured in mice brain 30 minutes after intravenous injection of [125I]-labeled styrylbenzene. In kind it is ADME, organism-based. The following applies: in vivo, 0.5 h. The essentials:
as §1

The test system of data set [27] is Mus musculus. The data set is described as follows: Biodistribution was measured in mice kidney 60 minutes after intravenous injection of [125I]-labeled styrylbenzene. Format: ADME, organism-based. The following applies: in vivo, 1 h. The essentials: as §1
For data set [28], the system named is Mus musculus. Description: Biodistribution was measured in mice skin 5 minutes after intravenous injection of [125I]-labeled styrylbenzene. Format: ADME, organism-based, Zone of skin. The following applies: in vivo. The essentials:
as §1

Data set [29] has as its system Mus musculus. The data set is described as follows: Biodistribution was measured in mice spleen 60 minutes after intravenous injection of [125I]-labeled styrylbenzene. Format: ADME, organism-based. The following applies: in vivo, 1 h. The essentials:
as §2

Where “and” joins values, the source holds several entries; their conditions need not be identical. Identical values can stand only once.

T1 sequence (P05067 whole entry): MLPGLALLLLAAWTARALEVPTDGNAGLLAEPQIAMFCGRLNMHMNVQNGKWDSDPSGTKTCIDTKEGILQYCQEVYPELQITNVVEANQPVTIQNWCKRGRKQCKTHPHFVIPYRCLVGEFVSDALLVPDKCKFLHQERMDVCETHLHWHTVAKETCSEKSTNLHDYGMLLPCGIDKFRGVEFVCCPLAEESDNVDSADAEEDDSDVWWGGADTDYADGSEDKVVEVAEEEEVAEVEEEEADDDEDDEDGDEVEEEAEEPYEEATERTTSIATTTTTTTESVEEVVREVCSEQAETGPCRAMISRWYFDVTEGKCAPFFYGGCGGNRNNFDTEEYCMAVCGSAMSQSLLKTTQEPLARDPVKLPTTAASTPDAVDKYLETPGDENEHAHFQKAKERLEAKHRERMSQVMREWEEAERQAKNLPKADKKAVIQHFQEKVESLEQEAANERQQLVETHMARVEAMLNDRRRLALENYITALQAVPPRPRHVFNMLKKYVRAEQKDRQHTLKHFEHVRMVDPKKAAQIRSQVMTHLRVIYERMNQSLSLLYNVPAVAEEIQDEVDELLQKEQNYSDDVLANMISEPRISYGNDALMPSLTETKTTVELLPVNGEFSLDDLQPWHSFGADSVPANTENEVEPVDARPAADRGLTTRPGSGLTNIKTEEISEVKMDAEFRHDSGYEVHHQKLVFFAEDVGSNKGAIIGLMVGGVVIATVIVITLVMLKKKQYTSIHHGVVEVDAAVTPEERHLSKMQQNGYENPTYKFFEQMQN

The term Ki denotes the dissociation constant of the complex between target and ligand, obtained from inhibition or displacement. A lower Ki goes with tighter binding. `COc1ccc(/C=C/c2ccc(/C=C/c3ccc(OC)c(C(=O)O)c3)c(I)c2)cc1C(=O)O`: the Dose/organ in the data set on Mus musculus [1] was 1.44%; in the data set on Mus musculus [2], 0.02%; with Mus musculus [3], 1.02%; with Mus musculus [4], 0.31%; with Mus musculus [5] it was 0.16%; with Mus musculus [6] it was 0.43%. The Dose/organ in the data set with Mus musculus [7] came out at 6.14%; in the data set with Mus musculus [8], 5.19%; in the data set with Mus musculus [9], 0.12%; in the data set with Mus musculus [10], 47.85%; in the data set on Mus musculus [11], 1.82%; in the data set on Mus musculus [12] it was 1.3%. In addition, the Dose/organ in the data set on Mus musculus [13] was 0.17%; in the data set on Mus musculus [14], 0.14%; in the data set with Mus musculus [15], 0.18%; in the data set with Mus musculus [16] it was 3.16%; with Mus musculus [17], 0.89%; in the data set with Mus musculus [19], 1.31%. Besides, the Dose/organ in the data set on Mus musculus [21] turned out to be 22.52%; with Mus musculus [22] it was 0.46%; in the data set on Mus musculus [23], 24.47%; in the data set on Mus musculus [24] it was 0.07%; in the data set with Mus musculus [25] it was 2.17%; in the data set on Mus musculus [26], 0.03%. Besides, the results for the Dose/organ in the data set with Mus musculus [27], in the data set on Mus musculus [28] and in the data set with Mus musculus [29] were 0.23%, 1.56% and 0.03%, respectively. Also, the Ki in data set [18] was 0.17 nM and 0.8 nM; in data set [20] it was over 1000 nM.

Take `O=C(O)c1cc(/C=C/c2ccc(/C=C/c3ccc(O)c(C(=O)O)c3)c(I)c2)ccc1O`: the Dose/organ was 4.13% in the data set with Mus musculus [1]; 0.04% in the data set with Mus musculus [2]; 3.66% with Mus musculus [3]; 0.3% in the data set with Mus musculus [4]; 0.25% in the data set with Mus musculus [5]; 0.33% in the data set with Mus musculus [6]. The Dose/organ in the data set on Mus musculus [7] is on record as 19.12%; with Mus musculus [8] it was 2.98%; in the data set on Mus musculus [9], 0.13%; in the data set on Mus musculus [10], 42.68%; in the data set on Mus musculus [11], 3.9%; in the data set with Mus musculus [12], 2.98%. The Dose/organ in the data set with Mus musculus [13] was 0.25%; with Mus musculus [14] it was 0.27%; in the data set on Mus musculus [15], 0.17%; in the data set with Mus musculus [16], 5.68%; with Mus musculus [17], 0.81%; in the data set with Mus musculus [19], 1.67%. The Dose/organ worked out at 7.57% in the data set on Mus musculus [21]; 0.77% with Mus musculus [22]; 30.16% in the data set on Mus musculus [23]; 0.13% in the data set with Mus musculus [24]; 2.59% with Mus musculus [25]; 0.06% in the data set on Mus musculus [26]. In addition, the Dose/organ in the data set on Mus musculus [27] worked out at 0.63%; in the data set with Mus musculus [28] it was 4.02%; with Mus musculus [29] it was 0.07%.

In data set [18], `CN(C)c1ccc(-c2nc3ccc(Br)cc3s2)cc1` displayed a Ki of over 3000 nM.

The molecule `CN1CCN(c2ccc(-c3nc4ccc(Br)cc4s3)cc2)CC1` returned a Ki in data set [18] of over 2400 nM.
